Assay outcomes (PubChem)
PAFAH1B3 inh: PAFAH1B3 enzyme inhibitors, primary screen, biochemical, fluorescence polarization, human; inhibition, % at 3.39 µM; 340,000 tested, 0.28% active; Platelet-activating factor acetylhydrolase IB subunit alpha1 (Homo sapiens), Q15102; recombinant PAFAH1B3, FP-rhodamine probe;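 active = inhibition above the screen-wide average of all tested compounds plus 3 SD, cut at about 25% in these data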
Target sequence (Q15102 whole entry, looked up): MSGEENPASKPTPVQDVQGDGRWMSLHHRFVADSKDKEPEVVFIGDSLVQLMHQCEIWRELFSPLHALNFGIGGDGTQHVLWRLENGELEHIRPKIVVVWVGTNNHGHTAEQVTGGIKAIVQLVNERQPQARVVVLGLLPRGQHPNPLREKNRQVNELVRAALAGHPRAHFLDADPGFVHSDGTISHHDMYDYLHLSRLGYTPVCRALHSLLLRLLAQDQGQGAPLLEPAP
pPAFAH inh: pPAFAH enzyme inhibitors, primary screen, biochemical, fluorescence polarization, human. 330,000 tested, 1.5% active. AID 463082, 2010. recombinant pPAFAH, FP-rhodamine probe fluorescence polarization. Platelet-activating factor acetylhydrolase (Homo sapiens), Q13093. inhibition, % at 3.39 µM;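 active = inhibition above the mean inhibition across the screen plus 3 SD, cut at about 25% in these data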;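 note: inhibitors block binding of the rhodamine activity-based probe so polarization drops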
Apaf-1 inh: inhibitors of human Apaf-1 apoptosome, primary screen, biochemical, DEVD-Rh110 fluorescence, uHTS; Apoptotic protease-activating factor 1 (Homo sapiens), O14727; reconstituted apoptosome caspase-3 activity; inhibition, % at 20 µM; 330,000 tested, 0.71% active; AID 489030, 2010; active = inhibition of at least 40% at 20 µM
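Material: biochemical Apaf-1 apoptosome reconstitution. Medium: Hepes buffer, pH 7.5. Also added: cytochrome c activation, bis-DEVD rhodamine 110 substrate. Timing: 30 min compound preincubation, 50 min activation, room temperature. Measured by: rhodamine 110 fluorescence at Ex 480/Em 540 nm.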
PAFAH2 FP inh: PAFAH2 enzyme inhibitors, primary screen, biochemical, fluorescence polarization, human. Platelet-activating factor acetylhydrolase 2, cytoplasmic (Homo sapiens), Q99487. recombinant PAFAH2, FP-rhodamine activity probe. inhibition, % at 3.39 µM. 340,000 tested, 0.99% active;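 active = inhibition above the mean over all tested compounds plus 3 SD, cut at about 30% in these data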;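 note: inhibitors block probe labeling of enzyme so polarization drops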
PAFAH1B2 inh: PAFAH1B2 enzyme inhibitors, primary screen, biochemical, fluorescence polarization, human; Platelet-activating factor acetylhydrolase IB subunit alpha2 (Homo sapiens), P68402; recombinant PAFAH1B2, FP-rhodamine activity probe; inhibition, % at 3.39 µM; 340,000 tested, 1.2% active; AID 492953, 2010;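 active = inhibition above the mean of all tested compounds plus 3 SD, cut at about 24% in these data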
A number is an active result; 0 = inactive; - = no result given. Most compounds without a hit are left out; they make up all but 3.1% or so of the library.

SMILES	PAFAH1B3 inh	pPAFAH inh	Apaf-1 inh	PAFAH2 FP inh	PAFAH1B2 inh
COC(=O)c1ccccc1CSc1nsc(/C=C/N(C)C)c1C#N	0	28.2	0	0	0
O=C(CSC1=NS(=O)(=O)c2ccccc2N1)NCc1ccc(F)cc1	0	0	0	0	0
Cc1ccc(C=Nc2ccc(N(C)C)cc2)o1	0	0	51	0	0
CC1CCCC(NC(=O)c2ccc3c(c2)OCCO3)C1C (configuration not stated)	0	0	0	0	0
COc1ccc(C=NNc2ccc([N+](=O)[O-])cc2S(=O)(=O)Nc2ccccc2C(=O)O)cc1OC	0	33	0	0	0
O=C(CSc1ccc2c(c1)OCCO2)N1CCN(c2ccccc2)CC1	0	0	0	0	0
O=C1CC(c2ccco2)CC(O)=C1C=Nc1cc(Cl)ccc1O (configuration not stated)	0	34	0	0	0
Oc1ccc(/C=N/Nc2nc(-c3cccnc3)nc3ccccc23)c(O)c1	0	25	0	0	0
O=C(Nc1cccc(S(=O)(=O)NC2=NCCC2)c1)c1ccc(C(F)(F)F)cc1	0	0	0	0	0
COc1ccc(-c2sc3ccc(N4CCOCC4)cc3c2C#Cc2ccsc2)cc1	0	28	0	0	0
Cc1ccc(NS(=O)(=O)c2ccc(/C=C/C(=O)O)cc2)cc1Cl	0	29	0	0	0
O=C(Nc1nc(-c2ccccn2)cs1)C1CC1	0	0	0	0	0
N#Cc1c(SC(C(=O)O)c2ccccc2)nc2c(c1-c1cccs1)CCCC2 (configuration not stated)	0	0	0	0	27
Cc1ccc(S(=O)(=O)N2CCSCCSCCSCCSCC2)cc1	0	-	-	0	0
CC(=O)CCc1ccc(Oc2nc(-c3cccnc3)nc3ccccc23)cc1	0	25	0	0	0
O=C1NC(c2ccncc2)C(C(=O)c2cccs2)C(O)(C(F)(F)F)N1 (configuration not stated)	0	0	0	0	0
C/C(N)=C(/C#N)C(=O)CSc1nnc(Nc2cccc(C)c2C)s1	0	0	0	0	0
COc1ccccc1Nc1nc2ccccc2n1C	0	28	0	0	0
CC(=O)Nc1ccc(Nc2nc(-c3ccccc3)nc3ccccc23)cc1	0	28	0	0	0
CCOC(=O)c1nn(-c2ccccc2)c(=O)cc1OCC(=O)Nc1ccccc1OCC	0	0	0	0	0
O=C(COC(=O)CNC(=O)c1ccco1)Nc1ncc(Cl)cc1Cl	0	0	0	0	0
COc1ccc(C2=CC3=CC(=O)C(C)(O)C(=O)C3=CO2)cc1 (configuration not stated)	-	38	0	-	-
COc1cccc(CN(C)C(=O)COc2ccc(C(=O)c3ccc(Cl)cc3)cc2)c1OC	0	28.2	0	0	0
COc1cc(-c2cc(=O)c3c(O)c(OC)c(OC)c(O)c3o2)ccc1O	0	26	0	0	0
COC(=O)c1ccccc1NC(=O)CSc1nnnn1CC(=O)O	0	0	0	0	0
SMILES	PAFAH1B3 inh	pPAFAH inh	Apaf-1 inh	PAFAH2 FP inh	PAFAH1B2 inh
Cc1ccc(-n2nc3ccc(N)cc3n2)cc1	0	0	82	0	0
CC1CC(C)CN(CCCNC(=O)c2ccc(CS(=O)(=O)Cc3ccccc3F)o2)C1 (configuration not stated)	0	0	0	0	0
CN1CCN(c2ccc(Cl)cc2NC(=O)c2cc(=O)[nH]c3ccccc23)CC1	0	0	0	0	0
CCCN(CCC)c1nc(Cl)nc(NCc2ccco2)n1	0	26	0	0	0
Cc1ccc(S(=O)(=O)Nc2cc(S(=O)(=O)N3CCOCC3)ccc2NCC2CCCO2)cc1 (configuration not stated)	0	0	0	0	0
Cc1ccc(CS(=O)(=O)Cc2ccc(C(=O)NCCCN3CC(C)CC(C)C3)o2)cc1 (configuration not stated)	0	31	0	0	0
COc1ccc(Br)cc1C(=O)N/N=C/c1ccc2c(c1)n(C)c(=O)n2C	0	0	0	0	0
COc1ccc2cc(C3=CCCCC3)ncc2c1	0	0	0	0	0
O=C1C2C3C=CC(C4CC34)C2C(=O)N1/N=C/c1ccc(-c2ccc(F)cc2[N+](=O)[O-])o1 (configuration not stated)	0	0	0	0	0
Cc1cc(C)n(-c2ccc(-n3ccnc3)nn2)n1	0	0	0	0	0
CN(C)c1ccc2cc(S(=O)(=O)O)cc(O)c2c1	52	-	-	38	38
